According to ChEMBL document CHEMBL4152184, “NB 06: From a simple lysosomotropic aSMase inhibitor to tools for elucidating the role of lysosomes in signaling apoptosis and LPS-induced inflammation” (Eur J Med Chem, 2018):

Assays:
MONO-MAC-6 [1] = experiment: Upregulation of CXCL3 mRNA expression level in human MONO-MAC-6 cells at 5 uM incubated for 30 mins measured after 1 hr by oligonucleotide array hybridization assay relative to control; type: functional
MONO-MAC-6 [2] = experiment: Upregulation of CCL4 mRNA expression level in LPS-stimulated human MONO-MAC-6 cells at 5 uM preincubated for 30 mins followed by LPS stimulation measured after 1 hr by oligonucleotide array hybridization assay (reference value: 1.14); type: functional
MONO-MAC-6 [3] = experiment: Downregulation of PTX3 mRNA expression level in human MONO-MAC-6 cells at 5 uM incubated for 30 mins measured after 1 hr by oligonucleotide array hybridization assay relative to control; type: functional
Method in brief: (§1)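 Total RNA was isolated, transcribed and labeled with DY-647 dye, then co-hybridized with DY-548-labeled cDNA from untreated cells on an inflammation oligonucleotide chip (780 gene probes). Differential expression >1.5 was taken as significant.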

MONO-MAC-6 [4] = experiment: Upregulation of CXCL10 mRNA expression level in LPS-stimulated human MONO-MAC-6 cells at 5 uM preincubated for 30 mins followed by LPS stimulation measured after 2 hrs by oligonucleotide array hybridization assay (reference value: 1.73); type: functional
MONO-MAC-6 [5] = experiment: Downregulation of CXCL10 mRNA expression level in human MONO-MAC-6 cells at 5 uM incubated for 30 mins measured after 4 hrs by oligonucleotide array hybridization assay relative to control; type: functional; method in brief: as §1
MONO-MAC-6 [6] = experiment: Downregulation of CXCL2 mRNA expression level in human MONO-MAC-6 cells at 5 uM incubated for 30 mins measured after 1 hr by oligonucleotide array hybridization assay relative to control; type: functional; method in brief: as §1
MONO-MAC-6 [7] = experiment: Upregulation of CXCL2 mRNA expression level in LPS-stimulated human MONO-MAC-6 cells at 5 uM preincubated for 30 mins followed by LPS stimulation measured after 2 hrs by oligonucleotide array hybridization assay (reference value: 4.20); type: functional
MONO-MAC-6 [8] = experiment: Upregulation of CXCL2 mRNA expression level in human MONO-MAC-6 cells at 5 uM incubated for 30 mins measured after 2 hrs by oligonucleotide array hybridization assay relative to control; type: functional
MONO-MAC-6 [9] = experiment: Upregulation of PTGS2 mRNA expression level in human MONO-MAC-6 cells at 5 uM incubated for 30 mins measured after 4 hrs by oligonucleotide array hybridization assay relative to control; type: functional
MONO-MAC-6 [10] = experiment: Downregulation of PTGS2 mRNA expression level in LPS-stimulated human MONO-MAC-6 cells at 5 uM preincubated for 30 mins followed by LPS stimulation measured after 6 hrs by oligonucleotide array hybridization assay (reference value: 3.58); type: functional; method in brief: as §1
MONO-MAC-6 [11] = experiment: Downregulation of ICAM1 mRNA expression level in human MONO-MAC-6 cells at 5 uM incubated for 30 mins measured after 4 hrs by oligonucleotide array hybridization assay relative to control; type: functional; method in brief: as §1
MONO-MAC-6 [12] = experiment: Upregulation of IL23A mRNA expression level in human MONO-MAC-6 cells at 5 uM incubated for 30 mins measured after 1 hr by qRT-PCR method relative to control; type: functional
MONO-MAC-6 [13] = experiment: Upregulation of IL23A mRNA expression level in LPS-stimulated human MONO-MAC-6 cells at 5 uM preincubated for 30 mins followed by LPS stimulation measured after 2 hrs by qRT-PCR method (reference value: 1.39); type: functional
MONO-MAC-6 [14] = experiment: Upregulation of IL23A mRNA expression level in human MONO-MAC-6 cells at 5 uM incubated for 30 mins measured after 4 hrs by qRT-PCR method relative to control; type: functional
MONO-MAC-6 [15] = experiment: Upregulation of IL23A mRNA expression level in LPS-stimulated human MONO-MAC-6 cells at 5 uM preincubated for 30 mins followed by LPS stimulation measured after 6 hrs by qRT-PCR method (reference value: 7.18); type: functional
MONO-MAC-6 [16] = experiment: Upregulation of TNFalpha mRNA expression level in LPS-stimulated human MONO-MAC-6 cells at 5 uM preincubated for 30 mins followed by LPS stimulation measured after 1 hr by qRT-PCR method (reference value: 1.08); type: functional
MONO-MAC-6 [17] = experiment: Downregulation of TNFalpha mRNA expression level in human MONO-MAC-6 cells at 5 uM incubated for 30 mins measured after 2 hrs by qRT-PCR method relative to control; type: functional
MONO-MAC-6 [18] = experiment: Downregulation of TNFalpha mRNA expression level in LPS-stimulated human MONO-MAC-6 cells at 5 uM preincubated for 30 mins followed by LPS stimulation measured after 6 hrs by qRT-PCR method (reference value: 2.17); type: functional
[19] = molecular target: T1, Sphingomyelin phosphodiesterase (Homo sapiens, UniProt P17405); experiment: Inhibition of mmLDL-stimulated acid sphingomyelinase in human PBMC lysates using BODIPY FL C5-sphingomyelin as substrate preincubated for 30 mins followed by mmLDL stimulation measured after 2 hrs by HPLC method
T1 sequence (P17405 whole entry): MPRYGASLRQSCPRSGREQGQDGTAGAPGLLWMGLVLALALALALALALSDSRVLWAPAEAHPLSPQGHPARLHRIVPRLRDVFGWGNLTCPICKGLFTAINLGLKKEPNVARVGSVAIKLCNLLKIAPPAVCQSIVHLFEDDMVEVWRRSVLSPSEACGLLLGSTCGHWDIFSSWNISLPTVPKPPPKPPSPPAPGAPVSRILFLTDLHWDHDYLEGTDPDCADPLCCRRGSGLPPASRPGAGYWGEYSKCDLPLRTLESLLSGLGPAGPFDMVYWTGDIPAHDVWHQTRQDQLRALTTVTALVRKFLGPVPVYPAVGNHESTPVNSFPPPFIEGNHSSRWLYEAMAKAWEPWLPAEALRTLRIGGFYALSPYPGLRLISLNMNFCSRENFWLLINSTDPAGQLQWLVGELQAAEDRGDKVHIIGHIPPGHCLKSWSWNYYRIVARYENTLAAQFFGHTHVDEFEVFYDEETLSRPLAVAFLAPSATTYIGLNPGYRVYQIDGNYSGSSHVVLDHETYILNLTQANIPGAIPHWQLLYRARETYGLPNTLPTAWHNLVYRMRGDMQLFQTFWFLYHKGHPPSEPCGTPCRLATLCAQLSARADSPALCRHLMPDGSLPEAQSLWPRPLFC

COc1ccc(CCN(C)CCCn2c3ccccc3c3ccccc32)cc1
fold change (FC) (MONO-MAC-6 [1]): 1.46 | fold change (FC) (MONO-MAC-6 [2]): 1.24 | fold change (FC) (MONO-MAC-6 [3]): 1.48 | fold change (FC) (MONO-MAC-6 [4]): 1.63 | fold change (FC) (MONO-MAC-6 [5]): 2.08 | fold change (FC) (MONO-MAC-6 [6]): 1.12 | fold change (FC) (MONO-MAC-6 [7]): 3.88 | fold change (FC) (MONO-MAC-6 [8]): 1.11 | fold change (FC) (MONO-MAC-6 [9]): 1.17 | fold change (FC) (MONO-MAC-6 [10]): 1.06 | fold change (FC) (MONO-MAC-6 [11]): 1.57 | fold change (FC) (MONO-MAC-6 [12]): 1.01 | fold change (FC) (MONO-MAC-6 [13]): 1.87 | fold change (FC) (MONO-MAC-6 [14]): 1.39 | fold change (FC) (MONO-MAC-6 [15]): 1.1 | fold change (FC) (MONO-MAC-6 [16]): 1.23 | fold change (FC) (MONO-MAC-6 [17]): 3.78 | fold change (FC) (MONO-MAC-6 [18]): 1.16 | IC50 [19]: 13 to 17 µM
